An excerpt weighted towards active compounds, which were near 3.8% of everything screened.
RGS4 inh: human RGS4 inhibition; P49798; HEK293 M3R/RGS4 inducible, Fluo-4 calcium flux; hits give high values; triggered by carbachol at its EC20; B-score at 10 µM; actives 0.45% (n = 310,000);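 active = B-score, a plate-corrected calcium signal, over three deviations above library mean, with baseline fluorescence within five deviations of library mean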;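 also: RGS4 expression induced by doxycycline in cells with stable M3 receptor; B-score is computed from the integrated fluorescence ratio over baseline after carbachol; higher B-score means a larger calcium signal and so more RGS4 inhibition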
Target sequence (P49798 whole entry, looked up): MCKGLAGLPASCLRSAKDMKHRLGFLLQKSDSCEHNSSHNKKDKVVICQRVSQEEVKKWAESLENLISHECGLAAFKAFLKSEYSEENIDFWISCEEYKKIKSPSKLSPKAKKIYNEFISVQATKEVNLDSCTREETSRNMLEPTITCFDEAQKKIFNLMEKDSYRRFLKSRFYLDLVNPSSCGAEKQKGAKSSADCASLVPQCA
Hep lipid drop: hepatic lipid droplet formation modulation. AML12 mouse hepatocytes, oleate lipid droplets, BODIPY imaging. AID 1656. actives 0.4% (n = 240,000). inhibition, % at 6.5 µM;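 active = lipid droplet intensity inhibited by at least 50%, with more than 500 cells counted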
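Material – AML12 mouse liver cells · Also added – oleate loading, 100 µM · Compound dosing – 6.5 µM single-point dosing · Times – overnight treatment with compound plus oleate · Measured by – fluorescence imaging, 20x objective, two fields per well · Read-out – percent inhibition of filter-corrected integrated lipid droplet intensity per well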
RGS4 act: RGS4 potentiation or activation; HEK293 M3R/inducible RGS4, carbachol calcium flux Fluo4; hits give low values; B-score at 10 µM; actives 0.92% (n = 310,000); AID 463111;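 active = B-score of the integrated calcium signal more than 4 SD below the library mean, with starting fluorescence not abnormally high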;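 also: negative B-score means reduced calcium response which marks RGS4 activation or potentiation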
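Detection: kinetic calcium fluorescence imaging with Fluo4-AM dye, 2 µM / Material: HEK293 cells with stable M3R and inducible RGS4 / Schedule: recording 10 s baseline at 1 Hz, 100 s post-agonist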
MrgX1 agonist: activates human MrgX1 receptor signaling | Q96LB2 | actives 0.44% (n = 310,000) | B-score at 10 µM | MrgX1-HEK293 cells, Fluo-4 calcium fluorescence, agonist mode; hits give high values | AID 588627;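 active = calcium response B-score plate-corrected fluorescence ratio at least 3 library SD, with starting fluorescence B-score inside 5 SD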
Target sequence (Q96LB2 whole entry, looked up): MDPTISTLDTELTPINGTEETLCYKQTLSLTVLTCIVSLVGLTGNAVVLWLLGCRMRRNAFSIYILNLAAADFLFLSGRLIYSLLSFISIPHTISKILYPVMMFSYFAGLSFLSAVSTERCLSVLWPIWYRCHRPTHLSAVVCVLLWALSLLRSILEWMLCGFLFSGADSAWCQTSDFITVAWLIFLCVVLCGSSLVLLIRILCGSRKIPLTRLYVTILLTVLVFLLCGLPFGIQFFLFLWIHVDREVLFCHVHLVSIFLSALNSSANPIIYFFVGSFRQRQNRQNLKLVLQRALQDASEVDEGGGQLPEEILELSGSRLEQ
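Material: MrgX1-expressing HEK293 cells; input: 15,000 cells per well; doses: test compound given as first of three sequential additions; schedule: overnight plating before 1 h dye loading; technique: Fluo-4 NW calcium-flux fluorescence, kinetic read; evaluation: baseline-normalised fluorescence change ratio, B-scored; control set: plate-wise positive and negative controls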
MrgX1 PAM: allosterically activates human MrgX1 receptor signaling. Q96LB2. MrgX1-HEK293, Fluo-4 calcium flux, FDSS; hits give high values. actives 0.63% (n = 310,000). AID 588675. B-score at 10 µM;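 active = plate-corrected calcium response at least 3 library SD above typical, normal starting fluorescence, not activating the receptor alone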;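 also: compound read alongside a low EC10 to EC30 dose of BAM8-22 agonist; peak minus trough fluorescence over baseline measured at the second addition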
MrgX1 antagonist: human MrgX1 receptor antagonism, primary screen. MRGX1-HEK293 calcium flux, Fluo-4, BAM8-22 antagonism; hits give low values. B-score at 10 µM. actives 1.3% (n = 310,000). AID 588676;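 active = calcium-response B-score plate-corrected more than 3 library SD below zero, starting fluorescence within 5 deviations, no agonist response on first addition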;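 also: peak minus trough fluorescence over baseline after final BAM8-22 challenge near maximal dose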
The depositor's hits bear a star; i = inactive; . = no result given.

SMILES	RGS4 inh	Hep lipid drop	RGS4 act	MrgX1 agonist	MrgX1 PAM	MrgX1 antagonist
CCOC(=O)N1CCN(Cc2cc(=O)oc3ccc(Cl)cc23)CC1	i	.	i	i	i	i
Cn1c(Cn2c(C(F)(F)F)nc3ccccc32)nc2ccccc21	i	9	i	i	i	-4.9*
Oc1ccc(COCc2ccccc2)c2cccnc12	i	.	i	i	i	-5.6*
COc1ccc(CNC(=O)C2CCC(CNc3nc(=S)[nH]c4ccccc34)CC2)cc1 (configuration not stated)	i	-12	i	i	12*	i
CN(CCOc1ccc(Cl)c(Cl)c1)Cc1ccccc1	i	0	i	i	i	i
Cc1cc(NC(=O)CCC(=O)N(Cc2cccs2)C(C)(C)C(=O)NC2CCCCC2)no1	i	2	i	i	i	i
CN1CCc2cc3c(c4c2[C@H]1[C@H](O)c1ccccc1-4)OCO3	i	.	-7.4*	i	i	i
Cc1ccc(/C=N/NC(=O)NC2CCCCC2)o1	i	2	i	i	i	i
CC(NC(=O)CN1c2cccc3cccc(c23)S1(=O)=O)c1ccc(S(N)(=O)=O)cc1 (configuration not stated)	i	.	i	i	i	i
COc1ccc(/C=N/n2cncn2)cc1Cn1nc(C)c([N+](=O)[O-])c1C	i	-26	i	i	i	i
CC1C2CC(C/C2=N/NC(=O)c2cccs2)C1(C)C (configuration not stated)	i	-2	i	i	8.7*	i
O=C(NC1CCCCCC1)C(=S)NCCc1ccccc1	i	2	i	i	i	i
N#CCC(N)=C(C#N)C#N	i	-9	i	i	i	-7.2*
Cc1ccc(/C=C/C(=O)NCCc2c[nH]c3ccccc23)o1	i	18	i	i	i	i
COC(=O)c1sc(NC(=O)C(C)C)c(C(=O)OC)c1C	i	.	i	i	i	i
CN(C(=O)C(C)(C)C)c1ccc(OCC(=O)N2CCc3ccccc3C2)cc1	i	-31	-7.4*	i	i	i
COc1ccc(-c2csc(NC(=O)CSc3nc(C)cs3)n2)cc1	i	.	i	i	i	i
Cc1ccc(N2C(=O)N(CC(=O)Nc3cc(Cl)ccc3C)C(=O)C2C)cc1 (configuration not stated)	i	.	i	i	i	i
CCOC(=O)N1CCC(N2C(=O)c3ccc(C(=O)O)cc3C2=O)CC1	i	2	i	i	i	i
OCCC1CN(Cc2nc3ccccc3s2)CCN1C1CCCCC1 (configuration not stated)	i	-10	i	i	i	-5.2*
COc1ccc(-c2csc(NC(=O)c3ccc(C(C)(C)C)cc3)c2C(=O)O)cc1	i	.	i	i	14*	i
Cc1ccc(F)c(Oc2cc(NN3CCCCC3)c([N+](=O)[O-])cc2[N+](=O)[O-])c1	i	.	-7.4*	i	i	i
Cc1ccc2c(C(=O)CCl)c(C)[nH]c2c1	i	-3	i	i	8.2*	i
COC(=O)CCCC1=CC2=C(c3ccccc3)C(=O)C(C)(OC(=O)C3CCCC3)C(=O)C2=CN1CCc1c[nH]c2ccccc12 (configuration not stated)	i	7	i	i	i	i
COc1ccc(-c2ccc(-c3nc4ccc(C)cn4c3NC3CCCCC3)cc2OC)cc1	i	.	i	i	i	i
SMILES	RGS4 inh	Hep lipid drop	RGS4 act	MrgX1 agonist	MrgX1 PAM	MrgX1 antagonist
CCC(C)c1ccc(C(C)NC(=S)NC2CCCCC2)cc1 (configuration not stated)	i	-5	-8.4*	i	i	i
CCC1C(=O)NCCN1C(=O)CCc1nnc(CCc2ccc(OC)cc2)o1 (configuration not stated)	i	10	i	i	i	-5.7*
N#CC1=C(N)Oc2c(oc(CO)cc2=O)C1c1ccsc1 (configuration not stated)	i	15	i	i	i	i
O=C(CS(=O)(=O)c1ccccc1)c1cc2cc(F)ccc2oc1=O	i	-10	i	61*	i	i
COC(=O)c1cccn(CC(=O)c2ccc(Cl)cc2)c1=O	i	-5	i	i	i	i
Cc1ccc(-n2nnnc2-c2cccs2)cc1[N+](=O)[O-]	i	.	-7.4*	i	i	i
CC(C)(C)/C(O)=C/c1nc2cc(Cl)ccc2oc1=O	i	-9	i	i	i	i
Cc1nn(-c2cc(C(F)(F)F)ccc2Cl)c2nc(C(Cl)(Cl)Cl)[nH]c(=O)c12	i	1	i	43*	i	i
COc1ccc(-c2cc(C(=O)Nc3cc(S(=O)(=O)N4CCOCC4)ccc3N3CCOCC3)c3ccccc3n2)cc1	i	21	-7*	i	i	i
CCOC(=O)/C(=N/Nc1ccc(C)cc1)S(=O)(=O)c1ccc(Cl)cc1	i	-10	-8*	i	i	i
COc1ccc2nc(NC(=O)C3=NN(c4ccccc4)C(=O)CC3)sc2c1	i	-34	i	i	i	-5.6*
O=C(CN(Cc1ccccc1)C(=O)c1csnn1)NCc1ccccc1	i	-2	i	i	i	i
C=C1CCN([C@@H](Cc2ccccc2)C(=O)NCCC(C)C)S(=O)(=O)c2ccccc21	i	.	i	i	i	i
COc1cc(C(=O)N/N=C/c2ccc(OC(=O)c3cccc(C)c3)c(OC)c2)ccc1O	i	8	-7.1*	i	i	i
CCOC(=O)c1cc(-c2ccc(F)cc2)n(CC(=O)NCc2cccnc2)c1C	i	-3	i	i	i	i
COc1ccc(CNC(=O)c2ccccc2NC(=O)C2=CSCCO2)c(OC)c1	i	-16	i	i	i	i
COc1ccc([C@H]2[C@H](C(=O)C(C)(C)C)N3N=Cc4ccccc4C3C23C(=O)OC(C)(C)OC3=O)cc1 (some centres not stated)	i	-7	i	i	i	-6.1*
